Test results reported in BindingDB's records for doi:10.1021/jm901449m (Progen Pharmaceuticals, 2010).

Columns and labels:
[1] = biological target: T1, Heparanase (Homo sapiens, UniProt Q9Y251); experiment: Inhibition of human recombinant heparanase
T1 sequence (Q9Y251 whole entry): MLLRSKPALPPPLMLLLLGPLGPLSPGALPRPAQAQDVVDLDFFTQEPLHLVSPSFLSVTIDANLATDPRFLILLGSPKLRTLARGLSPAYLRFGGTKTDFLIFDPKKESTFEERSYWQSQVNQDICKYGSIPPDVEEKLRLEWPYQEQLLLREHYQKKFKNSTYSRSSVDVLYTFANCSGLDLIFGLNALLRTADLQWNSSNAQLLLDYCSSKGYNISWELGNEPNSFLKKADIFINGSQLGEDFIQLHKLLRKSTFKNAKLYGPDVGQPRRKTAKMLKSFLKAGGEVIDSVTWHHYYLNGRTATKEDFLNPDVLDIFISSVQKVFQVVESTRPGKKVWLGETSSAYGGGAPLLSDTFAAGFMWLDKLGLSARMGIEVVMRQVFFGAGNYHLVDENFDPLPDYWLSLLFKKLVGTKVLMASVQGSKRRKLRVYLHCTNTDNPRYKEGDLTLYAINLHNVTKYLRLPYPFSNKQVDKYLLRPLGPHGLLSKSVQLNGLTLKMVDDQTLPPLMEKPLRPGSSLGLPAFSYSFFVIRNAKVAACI
Outline: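 Recombinant human heparanase assayed by ultrafiltration with 3H-labelled heparan sulfate as substrate (Km = 1.64 μM). Ki values with standard error were derived from inhibition response curves.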

[2] = biological target: Fibroblast growth factor 1 (Homo sapiens, UniProt P05230); experiment: Binding affinity to FGF1 by surface plasmon-based solution affinity assay
Fibroblast growth factor 1, sequence (P05230 whole entry): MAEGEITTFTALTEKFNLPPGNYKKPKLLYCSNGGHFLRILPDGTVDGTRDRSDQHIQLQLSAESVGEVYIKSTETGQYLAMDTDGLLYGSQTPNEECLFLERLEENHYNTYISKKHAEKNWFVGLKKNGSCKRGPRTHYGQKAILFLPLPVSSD
Outline: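 Surface plasmon resonance solution affinity assay on heparin-coated CM4 chips. Buffer: HBS-EP (10 mM HEPES pH 7.4, 150 mM NaCl, 3.0 mM EDTA, 0.005% polysorbate 20). Kd is the mean of at least duplicate measurements ± SD.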

[3] = biological target: Fibroblast growth factor 2 (Homo sapiens, UniProt P09038); experiment: Binding affinity to FGF2 by surface plasmon-based solution affinity assay
Fibroblast growth factor 2, sequence (P09038 143-288 limits assumed): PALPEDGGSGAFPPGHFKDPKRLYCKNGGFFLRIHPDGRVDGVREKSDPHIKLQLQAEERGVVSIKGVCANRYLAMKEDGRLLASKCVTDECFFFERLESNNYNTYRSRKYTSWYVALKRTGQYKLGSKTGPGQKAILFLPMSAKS
Outline: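 Surface plasmon resonance solution affinity assay on heparin-coated CM4 chips. FGF-2 binding run in HBS-EP containing 300 mM NaCl. Kd is the mean of at least duplicate measurements ± SD.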

[4] = biological target: T2, Vascular endothelial growth factor A (Homo sapiens, UniProt P15692); experiment: Binding affinity to VEGF by surface plasmon-based solution affinity assay
T2 sequence (P15692 whole entry): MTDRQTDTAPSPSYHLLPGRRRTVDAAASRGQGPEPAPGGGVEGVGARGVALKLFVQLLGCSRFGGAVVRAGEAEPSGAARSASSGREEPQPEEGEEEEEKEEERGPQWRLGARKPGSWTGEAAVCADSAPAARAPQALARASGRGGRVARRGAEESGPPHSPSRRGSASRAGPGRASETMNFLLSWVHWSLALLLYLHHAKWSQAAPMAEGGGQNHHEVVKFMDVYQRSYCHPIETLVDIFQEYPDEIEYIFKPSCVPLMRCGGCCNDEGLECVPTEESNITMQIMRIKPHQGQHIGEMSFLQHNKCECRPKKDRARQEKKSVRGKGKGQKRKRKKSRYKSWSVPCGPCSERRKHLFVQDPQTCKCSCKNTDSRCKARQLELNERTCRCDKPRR

SMILES: O=P(O)(O)OC[C@H]1O[C@H](O[C@@H]2[C@H](OS(=O)(=O)O)[C@@H](O[C@@H]3[C@H](OS(=O)(=O)O)[C@@H](O[C@@H]4[C@H](OS(=O)(=O)O)[C@@H](O[C@@H]5[C@@H](OS(=O)(=O)O)O[C@H](COS(=O)(=O)O)[C@@H](OS(=O)(=O)O)[C@@H]5OS(=O)(=O)O)O[C@H](COS(=O)(=O)O)[C@H]4OS(=O)(=O)O)O[C@H](COS(=O)(=O)O)[C@H]3OS(=O)(=O)O)O[C@H](COS(=O)(=O)O)[C@H]2OS(=O)(=O)O)[C@@H](OS(=O)(=O)O)[C@@H](OS(=O)(=O)O)[C@@H]1OS(=O)(=O)O [PI-88]
- Ki [1]: 240 nM
- Kd [2]: 0.24 nM
- Kd [3]: 61 nM
- Kd [4]: 2.2 nM
